Laboratory results published in ChEMBL document CHEMBL1759857, “Synthesis and evaluation of isatin analogs as caspase-3 inhibitors: introduction of a hydrophilic group increases potency in a whole cell assay” (Bioorg Med Chem Lett, 2011).

How the values were obtained:
Caspase-8 = Caspase-8 (Homo sapiens, UniProt Q14790); assay: Inhibition of caspase 8 by fluorometric assay
Outline: (§1)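 Recombinant caspases were tested in a standard fluorometric enzyme assay. IC50 is reported as mean ± SD of at least three independent assays.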

Caspase-3 [1] = target: T1, Caspase-3 (Homo sapiens, UniProt P42574); assay: Inhibition of staurosporine induced activation of caspase 3 activation in human Hela cells assessed as hydrolysis of Z-DEVD-R110 substrate by microplate fluorescence assay; format: cell-based
T1 sequence (P42574 whole entry): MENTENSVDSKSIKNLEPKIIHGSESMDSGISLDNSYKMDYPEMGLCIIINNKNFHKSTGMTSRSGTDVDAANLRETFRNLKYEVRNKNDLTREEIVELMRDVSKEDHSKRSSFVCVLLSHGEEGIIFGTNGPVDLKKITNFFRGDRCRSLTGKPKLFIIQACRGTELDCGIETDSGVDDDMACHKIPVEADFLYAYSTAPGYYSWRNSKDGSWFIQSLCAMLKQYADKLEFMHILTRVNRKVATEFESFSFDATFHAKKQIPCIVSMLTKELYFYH
Outline: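 HeLa cells were seeded at 1-2×10^4 per well and left to adhere overnight at 37°C in 5% CO2. […] A homogeneous caspase-3/7 kit with cell-permeable Z-DEVD-R110 was then used, reading fluorescence at ex 485/em 535 nm. EC50 was taken from dose-response curves, as mean ± SD of ≥3 independent experiments.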

Caspase-1 = target: T2, Caspase-1 (Homo sapiens, UniProt P29466); assay: Inhibition of caspase 1 by fluorometric assay; outline: as §1
T2 sequence (P29466 whole entry): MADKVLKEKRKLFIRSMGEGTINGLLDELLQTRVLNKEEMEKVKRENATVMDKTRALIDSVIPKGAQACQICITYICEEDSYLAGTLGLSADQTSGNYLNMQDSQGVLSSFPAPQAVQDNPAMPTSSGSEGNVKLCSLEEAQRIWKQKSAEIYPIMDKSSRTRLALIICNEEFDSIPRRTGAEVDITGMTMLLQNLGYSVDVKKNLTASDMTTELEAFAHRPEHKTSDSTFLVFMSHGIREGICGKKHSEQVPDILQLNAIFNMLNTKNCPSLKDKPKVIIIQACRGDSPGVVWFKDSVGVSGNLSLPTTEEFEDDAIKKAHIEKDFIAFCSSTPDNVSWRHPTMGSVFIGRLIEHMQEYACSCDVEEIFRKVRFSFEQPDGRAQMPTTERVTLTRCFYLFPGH

Caspase-3 [2] = target: T1, Caspase-3; assay: Inhibition of human caspase 3 by fluorometric assay; outline: as §1
Caspase-7 = target: T3, Caspase-7 (Homo sapiens, UniProt P55210); assay: Inhibition of caspase 7 by fluorometric assay
T3 sequence (P55210 whole entry): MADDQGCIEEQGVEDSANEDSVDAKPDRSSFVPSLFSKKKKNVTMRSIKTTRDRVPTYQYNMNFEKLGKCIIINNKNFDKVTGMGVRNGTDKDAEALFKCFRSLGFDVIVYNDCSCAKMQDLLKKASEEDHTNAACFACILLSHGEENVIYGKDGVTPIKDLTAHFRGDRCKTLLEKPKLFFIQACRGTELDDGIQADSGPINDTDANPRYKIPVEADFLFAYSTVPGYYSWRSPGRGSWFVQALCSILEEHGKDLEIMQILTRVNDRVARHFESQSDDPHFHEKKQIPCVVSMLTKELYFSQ

Caspase-6 = target: T4, Caspase-6 (Homo sapiens, UniProt P55212); assay: Inhibition of caspase 6 by fluorometric assay; outline: as §1
T4 sequence (P55212 whole entry): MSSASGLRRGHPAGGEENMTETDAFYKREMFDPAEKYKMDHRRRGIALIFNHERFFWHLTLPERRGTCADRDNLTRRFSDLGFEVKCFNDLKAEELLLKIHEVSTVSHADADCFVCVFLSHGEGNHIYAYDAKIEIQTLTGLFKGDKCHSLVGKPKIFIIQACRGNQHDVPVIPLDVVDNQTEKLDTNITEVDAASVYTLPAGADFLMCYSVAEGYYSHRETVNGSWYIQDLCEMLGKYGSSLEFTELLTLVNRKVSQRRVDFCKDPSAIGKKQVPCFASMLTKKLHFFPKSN

Sequence of Caspase-8 (Q14790 217-374 limits assumed): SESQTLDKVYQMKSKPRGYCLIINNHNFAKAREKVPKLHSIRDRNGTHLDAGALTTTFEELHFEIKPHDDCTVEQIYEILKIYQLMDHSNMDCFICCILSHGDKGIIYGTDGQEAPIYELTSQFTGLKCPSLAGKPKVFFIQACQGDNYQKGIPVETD
Sequence of Caspase-8 (Q14790 385-479 limits assumed): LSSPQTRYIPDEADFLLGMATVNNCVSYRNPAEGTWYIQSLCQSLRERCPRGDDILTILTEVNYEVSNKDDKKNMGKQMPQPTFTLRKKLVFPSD

| Structure (SMILES) | IC50 (Caspase-8) [nM] | EC50 (Caspase-3 [1]) [nM] | IC50 (Caspase-1) [nM] | IC50 (Caspase-3 [2]) [nM] | IC50 (Caspase-7) [nM] | IC50 (Caspase-6) [nM] |
| --- | --- | --- | --- | --- | --- | --- |
| O=C1C(=O)N(Cc2ccc(OCCF)cc2)c2ccc(S(=O)(=O)N3CC[C@H]3COc3ccccc3)cc21 | > 25000 | 2000 | > 20000 | 8.6 | 26.1 | 4930 |
| O=C1C(=O)N(Cc2ccc(OCCF)cc2)c2ccc(S(=O)(=O)N3CC[C@H]3COc3cccnc3)cc21 | > 50000 | 380 | > 10000 | 3.6 | 17.6 | 8700 |
| COc1ccc(CN2C(=O)C(=O)c3cc(S(=O)(=O)N4CC[C@H]4COc4cccnc4)ccc32)cc1 | > 50000 | 450 | > 15000 | 3.3 | 10.2 | 9200 |
| O=C1C(=O)N(Cc2ccc(OCCOCCOCCF)cc2)c2ccc(S(=O)(=O)N3CCC[C@H]3COc3ccccc3)cc21 | > 50000 | 1300 | > 50000 | 13.7 | 17.6 | 7670 |
| O=C1C(=O)N(Cc2ccc(OCCF)cc2)c2ccc(S(=O)(=O)N3CCC[C@H]3COc3cccnc3)cc21 | > 50000 | 390 | > 20000 | 3.1 | 11.3 | 6900 |
| COc1ccc(CN2C(=O)C(=C(C#N)C#N)c3cc(S(=O)(=O)N4CC[C@H]4COc4cccnc4)ccc32)cc1 | > 50000 | – | > 36000 | 6 | 50 | 450 |
| N#CC(C#N)=C1C(=O)N(Cc2ccc(OCCF)cc2)c2ccc(S(=O)(=O)N3CCC[C@H]3COc3ccccc3)cc21 | > 50000 | – | > 10000 | 18.3 | 96.3 | 927 |
| O=C1C(=O)N(Cc2cn(CCF)nn2)c2ccc(S(=O)(=O)N3CC[C@H]3COc3ccccc3)cc21 | > 50000 | 800 | > 20000 | 11 | 18 | 6950 |
| O=C1C(=O)N(Cc2cn(CCF)nn2)c2ccc(S(=O)(=O)N3CC[C@H]3COc3cccnc3)cc21 | > 50000 | 420 | > 20000 | 5.6 | 6.1 | 7750 |
| O=C1C(=O)N(Cc2cn(CCF)nn2)c2ccc(S(=O)(=O)N3CCC[C@H]3COc3cccnc3)cc21 | > 50000 | 350 | > 20000 | 4.5 | – | 13400 |
| O=C1Nc2ccc(S(=O)(=O)N3CCC[C@H]3COc3cccnc3)cc2C1=O | – | 1830 | – | – | – | – |
| O=C1C(=O)N(Cc2ccccc2)c2ccc(S(=O)(=O)N3CC[C@H]3COc3ccccc3)cc21 | – | 2800 | – | – | – | – |
| O=C1C(=O)N(Cc2ccc(OCCF)cc2)c2ccc(S(=O)(=O)N3CCC[C@H]3COc3ccccc3)cc21 | – | 4500 | – | – | – | – |
| CN1C(=O)C(=O)c2cc(S(=O)(=O)N3CCC[C@H]3COc3ccccc3)ccc21 | – | 7670 | – | – | – | – |
| CN1C(=O)C(=O)c2cc(S(=O)(=O)N3CCC[C@H]3COc3cccnc3)ccc21 | – | 1800 | – | – | – | – |
| COc1ccc(CN2C(=O)C(=O)c3cc(S(=O)(=O)N4CCC[C@H]4COc4cccnc4)ccc32)cc1 | – | 450 | – | – | – | – |
| O=C1C(=O)N(Cc2ccccc2)c2ccc(S(=O)(=O)N3CCC[C@H]3COc3ccccc3)cc21 | – | 3670 | – | – | – | – |
| O=C1Nc2ccc(S(=O)(=O)N3CCC[C@H]3COc3ccccc3)cc2C1=O | – | 11500 | – | – | – | – |

Next, values leading:

| IC50 (Caspase-8) [nM] | EC50 (Caspase-3 [1]) [nM] | IC50 (Caspase-1) [nM] | IC50 (Caspase-3 [2]) [nM] | IC50 (Caspase-7) [nM] | IC50 (Caspase-6) [nM] | Structure (SMILES) |
| --- | --- | --- | --- | --- | --- | --- |
| > 50000 | 2150 | > 50000 | 27.9 | 28.9 | > 10000 | O=C1C(=O)N(Cc2ccc(OCCOCCF)cc2)c2ccc(S(=O)(=O)N3CC[C@H]3COc3ccccc3)cc21 |
| > 50000 | – | > 25000 | 26.9 | 19.2 | 2990 | O=C1C(=O)N(Cc2ccc(OCCOCCOCCF)cc2)c2ccc(S(=O)(=O)N3CC[C@H]3COc3ccccc3)cc21 |
| > 50000 | 1690 | > 25000 | 10.9 | 11.9 | > 10000 | O=C1C(=O)N(Cc2ccc(OCCOCCF)cc2)c2ccc(S(=O)(=O)N3CCC[C@H]3COc3ccccc3)cc21 |
| > 25000 | – | 4780 | 22.4 | 292 | 747 | N#CC(C#N)=C1C(=O)N(Cc2ccc(OCCF)cc2)c2ccc(S(=O)(=O)N3CC[C@H]3COc3ccccc3)cc21 |
| > 50000 | – | 5730 | 24.4 | 68.3 | 1010 | N#CC(C#N)=C1C(=O)N(Cc2ccc(OCCOCCF)cc2)c2ccc(S(=O)(=O)N3CC[C@H]3COc3ccccc3)cc21 |
| > 50000 | – | 2900 | 7.1 | 45 | 509 | N#CC(C#N)=C1C(=O)N(Cc2ccc(OCCF)cc2)c2ccc(S(=O)(=O)N3CC[C@H]3COc3cccnc3)cc21 |
| > 50000 | – | > 10000 | 23.3 | 70 | 1160 | N#CC(C#N)=C1C(=O)N(Cc2ccc(OCCOCCF)cc2)c2ccc(S(=O)(=O)N3CCC[C@H]3COc3ccccc3)cc21 |
| > 50000 | – | 3500 | 7.5 | 26.5 | 770 | N#CC(C#N)=C1C(=O)N(Cc2ccc(OCCF)cc2)c2ccc(S(=O)(=O)N3CCC[C@H]3COc3cccnc3)cc21 |
| > 50000 | 1390 | > 50000 | 12 | 15.4 | 3480 | O=C1C(=O)N(Cc2ccc(OCCF)cc2)c2ccc(S(=O)(=O)N3CC[C@H]3COc3ccc(F)cc3F)cc21 |
| > 50000 | 2500 | > 50000 | 15.2 | 12.3 | 9120 | O=C1C(=O)N(Cc2ccc(OCCF)cc2)c2ccc(S(=O)(=O)N3CCC[C@H]3COc3ccc(F)cc3F)cc21 |
| > 50000 | 1060 | > 20000 | 13.4 | 15.3 | 4700 | O=C1C(=O)N(Cc2cn(CCF)nn2)c2ccc(S(=O)(=O)N3CC[C@H]3COc3ccc(F)cc3F)cc21 |
| – | 650 | – | – | – | – | O=C1C(=O)N(Cc2ccccc2)c2ccc(S(=O)(=O)N3CCC[C@H]3COc3cccnc3)cc21 |
| – | 9570 | – | – | – | – | O=C1Nc2ccc(S(=O)(=O)N3CC[C@H]3COc3ccccc3)cc2C1=O |
| – | 3070 | – | – | – | – | COc1ccc(CN2C(=O)C(=O)c3cc(S(=O)(=O)N4CC[C@H]4COc4ccccc4)ccc32)cc1 |
| – | 3250 | – | – | – | – | CN1C(=O)C(=O)c2cc(S(=O)(=O)N3CC[C@H]3COc3ccccc3)ccc21 |
| > 50000 | 930 | > 20000 | 12.2 | 12.4 | 9970 | O=C1C(=O)N(Cc2cn(CCF)nn2)c2ccc(S(=O)(=O)N3CCC[C@H]3COc3ccccc3)cc21 |
| > 50000 | 680 | > 20000 | 10.8 | 11.6 | 4430 | O=C1C(=O)N(Cc2cn(CCF)nn2)c2ccc(S(=O)(=O)N3CCC[C@H]3COc3ccc(F)cc3F)cc21 |
